Columns and labels:
Assay type in all cases: functional
[1] = system: Malme-3M; assay: Growth inhibition of human MALME-3M cells after 48 hrs by sulforhodamine B assay
How it was run: (§1)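 NCI-60 panel cells grown in RPMI 1640 with 5% FBS and 2 mM L-glutamine, seeded at 5000–40,000 cells/well and preincubated 24 h. Five 10-fold dilutions (0.001–100 µM) from DMSO stocks were added for 48 h at 37 °C. Adherent cells were fixed with cold TCA (10% final) for 60 min at 4 °C, stained with 0.4% SRB, and read at 515 nm. GI50 was set where 100×(T−T0)/(C−T0)=50.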

[2] = system: NCI-H226; assay: Growth inhibition of human NCI-H226 cells after 48 hrs by sulforhodamine B assay; settings: NCI-H226, 48 h; how it was run: as §1
[3] = system: HT-29; assay: Growth inhibition of human HT-29 cells after 48 hrs by sulforhodamine B assay; settings: HT-29, 48 h
How it was run: (§2)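 NCI-60 screen: cells in RPMI 1640 with 5% FBS and 2 mM glutamine, 5000–40,000 cells/well, preincubated 24 h. Five concentrations (10-fold dilutions; 100 to 0.001 µM) applied for 48 h at 37 °C. TCA fixation, SRB stain, absorbance at 515 nm. Time-zero plates included; GI50 where 100×(T−T0)/(C−T0)=50.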

[4] = Growth inhibition of human HCC2998 cells assessed as cell growth at 10 uM after 48 hrs by sulforhodamine B assay; settings: HCC 2998, 48 h, read-out: Activity
How it was run: (§3)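 NCI-60 single-dose screen at 10 µM: cells in RPMI 1640 with 5% FBS, preincubated 24 h, then exposed 48 h at 37 °C. TCA fixation (16% final for suspension cells), SRB staining, absorbance 515 nm. Percent growth relative to time-zero and untreated control plates; negative values indicate cell kill.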

[5] = system: HCT-116; assay: Growth inhibition of human HCT116 cells after 48 hrs by sulforhodamine B assay; settings: HCT-116, 48 h; how it was run: as §2
[6] = system: UO-31; assay: Growth inhibition of human UO31 cells after 48 hrs by sulforhodamine B assay; settings: UO-31, 48 h
How it was run: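 NCI-60 five-dose screen. Cells were grown in RPMI 1640 with 5% FBS and 2 mM L-glutamine, plated at 5000–40,000 cells/well and incubated 24 h before dosing, with T0 plates TCA-fixed. DMSO stocks were diluted to doses of […] and exposed 48 h at 37 °C, 5% CO2. Cells were fixed with cold TCA (final 10%, 60 min, 4 °C), stained with 0.4% SRB in 1% acetic acid for 10 min, solubilized in 10 mM trizma base and read at 515 nm. GI50 is where 100×(T−T0)/(C−T0)=50.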

[7] = system: UACC-257; assay: Growth inhibition of human UACC257 cells assessed as cell growth at 10 uM after 48 hrs by sulforhodamine B assay; settings: UACC-257, 48 h, read-out: Activity
How it was run: (§4)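 Single-dose NCI-60 test at 10 µM. Cells were grown in RPMI 1640 with 5% FBS and 2 mM L-glutamine, preincubated 24 h, with T0 plates TCA-fixed. Exposure was 48 h at 37 °C, 5% CO2. Cells were fixed with cold TCA (final 10%, 4 °C, 60 min), stained with SRB and read at 515 nm. Percent growth was taken relative to T0 and untreated control; negative values denote cell kill.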

[8] = system: SK-MEL-5; assay: Growth inhibition of human SK-MEL-5 cells assessed as cell growth at 10 uM after 48 hrs by sulforhodamine B assay; settings: SK-MEL-5, 48 h, read-out: Activity
How it was run: (§5)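 Single-dose NCI-60 screen: adherent cells in RPMI 1640 with 5% FBS were exposed to 10 µM for 48 h at 37 °C after a 24 h preincubation. They were fixed in situ with cold TCA (10% final), stained with 0.4% SRB in 1% acetic acid, solubilized in 10 mM Tris base, and read at 515 nm. Percent growth was taken relative to time-zero and control plates.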

[9] = system: SF-268; assay: Growth inhibition of human SF268 cells after 48 hrs by sulforhodamine B assay; settings: SF-268, 48 h; how it was run: as §1
[10] = system: SNB-19; assay: Growth inhibition of human SNB19 cells assessed as cell growth at 10 uM after 48 hrs by sulforhodamine B assay; settings: SNB-19, 48 h, read-out: Activity; how it was run: as §4
[11] = system: HL-60(TB); assay: Growth inhibition of human HL-60(TB) cells assessed as cell growth at 10 uM after 48 hrs by sulforhodamine B assay; settings: HL-60, 48 h, read-out: Activity
How it was run: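 NCI-60 single-dose screen run at 10 µM on HL-60(TB) suspension cells in RPMI 1640 with 5% FBS and 2 mM L-glutamine. Cells were preincubated for 24 h, with a time-zero plate fixed then. Exposure lasted 48 h at 37 °C. Settled cells were fixed with TCA (16% final), stained with SRB and read at 515 nm. Percent growth is relative to control and T0.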

[12] = system: HCT-116; assay: Growth inhibition of human HCT116 cells assessed as cell growth at 10 uM after 48 hrs by sulforhodamine B assay; settings: HCT-116, 48 h, read-out: Activity; how it was run: as §3
[13] = system: A549; assay: Growth inhibition of human A549/ATCC cells after 48 hrs by sulforhodamine B assay; settings: A549, 48 h; how it was run: as §2
[14] = system: SK-MEL-28; assay: Growth inhibition of human SK-MEL-28 cells assessed as cell growth at 10 uM after 48 hrs by sulforhodamine B assay; settings: SK-MEL-28, 48 h, read-out: Activity; how it was run: as §5
[15] = system: HOP-62; assay: Growth inhibition of human HOP62 cells after 48 hrs by sulforhodamine B assay; settings: HOP-62, 48 h; how it was run: as §2
[16] = system: CCRF-CEM; assay: Growth inhibition of human CCRF-CEM cells after 48 hrs by sulforhodamine B assay; how it was run: as §2
[17] = system: MDA-MB-435; assay: Growth inhibition of human MDA-MB-435 cells assessed as cell growth at 10 uM after 48 hrs by sulforhodamine B assay; settings: MDA-MB-435, 48 h, read-out: Activity; how it was run: as §5
[18] = system: A498; assay: Growth inhibition of human A498 cells assessed as cell growth at 10 uM after 48 hrs by sulforhodamine B assay; settings: A498, 48 h, read-out: Activity; how it was run: as §3
[19] = system: HCT-15; assay: Growth inhibition of human HCT15 cells assessed as cell growth at 10 uM after 48 hrs by sulforhodamine B assay; settings: HCT-15, 48 h, read-out: Activity; how it was run: as §3
[20] = system: ACHN; assay: Growth inhibition of human ACHN cells after 48 hrs by sulforhodamine B assay; how it was run: as §2
[21] = system: OVCAR-5; assay: Growth inhibition of human OVCAR5 cells after 48 hrs by sulforhodamine B assay; settings: OVCAR-5, 48 h; how it was run: as §1
[22] = system: RPMI-8226; assay: Growth inhibition of human RPMI8226 cells after 48 hrs by sulforhodamine B assay; settings: RPMI-8226, 48 h
How it was run: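 NCI-60 suspension lines in RPMI 1640 with 5% FBS and 2 mM L-glutamine, preincubated 24 h. A five-concentration 10-fold series (0.001–100 µM) was given for 48 h at 37 °C. Settled cells were fixed with 80% TCA (16% final), stained with SRB, and read at 515 nm. GI50 was taken where 100×(T−T0)/(C−T0)=50, with T0 plates fixed at drug addition.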

Row | Compound | GI50 [1] [nM] | GI50 [2] [nM] | GI50 [3] [nM] | growth at 10 µM [4] [%] | GI50 [5] [nM] | GI50 [6] [nM] | growth at 10 µM [7] [%] | growth at 10 µM [8] [%] | GI50 [9] [nM] | growth at 10 µM [10] [%] | growth at 10 µM [11] [%] | growth at 10 µM [12] [%] | GI50 [13] [nM] | growth at 10 µM [14] [%] | GI50 [15] [nM] | GI50 [16] [nM] | growth at 10 µM [17] [%] | growth at 10 µM [18] [%] | GI50 [20] [nM] | GI50 [21] [nM] | also measured
1 | CC(C)=CCC/C(C)=C/CC/C(C)=C/CC[C@]1(C)CCc2c3c(cc(C)c2O1)OCN(CCCCCO)C3 | 6900 | 6190 | 3740 | -48.5 | 5250 | 4640 | 83.8 | 83.9 | 7130 | 82 | 58.3 | -89.6 | 6190 | 34.7 | 5900 | 7830 | 44.7 | 89.7 | 5740 | 5930 | growth at 10 µM [19]: 62.3%; GI50 [22]: 9910 nM
2 | CC(C)=CCC/C(C)=C/CC/C(C)=C/CC[C@]1(C)CCc2c3c(cc(C)c2O1)OCN(CCc1ccc(O)cc1)C3 | 7060 | 5400 | 3530 | -84.7 | 3880 | 4420 | 105 | 73.8 | 6170 | 92.1 | 31.2 | -58.2 | 6090 | -83.8 | 5660 | 1750 | -53.1 | 100 | 5940 | 6110 | growth at 10 µM [19]: 80.4%; GI50 [22]: 4030 nM
3 | CC(C)=CCC/C(C)=C/CC/C(C)=C/CC[C@]1(C)CCc2c3c(cc(C)c2O1)OCN(CCCCCCCCO)C3 | 7150 | 5170 | 703 | -90.9 | 597 | 3460 | 99 | 19.1 | 4140 | -74.6 | -57.3 | -100 | 616 | -89.2 | 2700 | 865 | -76.2 | 117 | 2160 | 2730 | growth at 10 µM [19]: -10.9%; GI50 [22]: 1220 nM
4 | CC(C)=CCC/C(C)=C/CC/C(C)=C/CC[C@]1(C)CCc2c3c(c(C)c(C)c2O1)OCN(CCCCCCO)C3 | 2780 | 2810 | 3040 | -63.7 | 2870 | 2270 | 104 | 95.2 | 2810 | 18.1 | 65.9 | -92.7 | 3090 | 63.1 | 2700 | 2730 | 22.1 | 111 | 2750 | 2760 | growth at 10 µM [19]: 38.4%; GI50 [22]: 3360 nM
5 | CC(C)=CCC/C(C)=C/CC/C(C)=C/CC[C@]1(C)CCc2c3c(cc(C)c2O1)OCN(CCCO)C3 | 2100 | 2310 | 1780 | -82.9 | 1790 | 1470 | 64.2 | 57.5 | 2040 | 4.52 | 15.3 | -85.4 | 1890 | -50.7 | 1780 | 2590 | -24 | 106 | 1750 | 1770 | growth at 10 µM [19]: 0.85%; GI50 [22]: 2160 nM
6 | COc1ccc(CCN2COc3cc(C)c4c(c3C2)CC[C@@](C)(CC/C=C(\C)CC/C=C(\C)CCC=C(C)C)O4)cc1OC | 2030 | 2000 | 1850 | -87.2 | 1760 | 1630 | 71.8 | 90 | 2130 | 80.5 | 15.4 | -84 | 1900 | -55.6 | 1760 | 3320 | -51.1 | 83.2 | 1750 | 1860 | growth at 10 µM [19]: 57.4%; GI50 [22]: 3070 nM
7 | CC(C)=CCC/C(C)=C/CC/C(C)=C/CC[C@]1(C)CCc2c3c(cc(C)c2O1)OCN(CCCCCCO)C3 | 6250 | 5270 | 720 | -89.1 | 659 | 1520 | 90.5 | 20.9 | 1180 | -6.48 | -24.5 | -97.3 | 607 | -49.6 | 877 | 866 | -48.1 | 121 | 2290 | 2550 | growth at 10 µM [19]: 5.75%; GI50 [22]: 1110 nM
8 | CC(C)=CCC/C(C)=C/CC/C(C)=C/CC[C@]1(C)CCc2c3c(c(C)c(C)c2O1)OCN(CCCCO)C3 | > 10000 | > 10000 | 2870 | -61.8 | 2000 | 8830 | 112 | 91 | > 10000 | 71.3 | 72.2 | -72.3 | 3300 | 106 | 5950 | 3450 | 53.9 | 116 | > 10000 | > 10000 | GI50 [22]: 5150 nM

— ChEMBL document CHEMBL2380254, “Optimization of tocotrienols as antiproliferative and antimigratory leads” (Eur J Med Chem, 2013)
